Data as given in ChEMBL document CHEMBL1128383, “Potent, orally active, competitive N-methyl-D-aspartate (NMDA) receptor antagonists are substrates for a neutral amino acid uptake system in Chinese hamster ovary cells” (J Med Chem, 1995).
One block for each compound: values may come before it.

What was measured:
Mus musculus [1] = assay: Maximal electroshock (MES) results in mice by iv administration of 10 mg/kg expressed as number of animals protected by total 5 animals tested after 2 hr was reported; assay type: functional
Procedure, shortened: (§1)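 Adult male CF-1 mice (18–24 g) dosed iv, mg/kg. At 15 min, 1 h and 2 h after dosing, a 60 Hz sinusoidal current (50 mA base to peak, 0.2 s) is applied through corneal electrodes smeared with electrolyte jelly. Protection means no tonic hindlimb extension. Ataxia is scored by inverted screen. Data are expressed as animals affected per animals tested, 5 per group.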

Mus musculus [2] = assay: Maximal electroshock (MES) results in mice by iv administration of 10 mg/kg expressed as number of animals ataxia by total 5 animals tested after 1 hr was reported; assay type: functional; procedure, shortened: as §1
Glutamate NMDA receptor [3] = assay: (§2) Inhibition of NMDA receptor binding affinity in rat brain synaptosomal membrane using [3H]glutamate as radioligand; assay type: cell membranes
Procedure, shortened: (§3)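 Displacement of radioligand ([3H]glutamate, [3H]glycine or [3H]CGP 39653) from rat cortex synaptosomal membranes. IC50 values are means of at least two experiments, each run in triplicate.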

Glutamate NMDA receptor [4] = assay: (§4) Inhibition of receptor binding affinity in rat brain synaptosomal membrane was determined by [3H]-CGP- 39653 as radioligand; assay type: cell membranes; procedure, shortened: as §3
Mus musculus [5] = assay: Maximal electroshock (MES) results in mice by iv administration of 10 mg/kg expressed as number of animals ataxia by total 5 animals tested after 15 min was reported; assay type: functional; procedure, shortened: as §1
Glutamate NMDA receptor [6] = assay: (§5) Inhibition of NMDA receptor binding affinity in rat brain synaptosomal membrane using [3H]glycine as radioligand; assay type: cell membranes; procedure, shortened: as §3
Mus musculus [7] = assay: Maximal electroshock (MES) results in mice by iv administration of 10 mg/kg expressed as number of animals ataxia by total 5 animals tested after 2 hr was reported; assay type: functional; procedure, shortened: as §1
Mus musculus [8] = assay: Maximal electroshock (MES) results in mice by iv administration of 10 mg/kg expressed as number of animals protected by total 5 animals tested after 15 min was reported; assay type: functional; procedure, shortened: as §1
Mus musculus [9] = assay: Maximal electroshock (MES) results in mice by iv administration of 10 mg/kg expressed as number of animals protected by total 5 animals tested after 1 hr was reported; assay type: functional; procedure, shortened: as §1
Mus musculus [10] = assay: Maximal electroshock results in mice by iv administration of 3 mg/kg expressed as 50% effective dose; assay type: functional
[11] = Therapeutic index(TI) expressed as ratio of ataxia ED50 to the MES ED50 was determined; details: read-out: TI
Glutamate NMDA receptor [12] = assay: Inhibition of receptor binding affinity in […] measured using LDH release
Procedure, shortened: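 Neuronal cell-culture excitotoxicity assay. Cell death is induced by a 5 min application of 100 μM NMDA and read out as lactate dehydrogenase release. The value is the compound concentration needed to prevent cell death.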

Mus musculus [13] = species on record: Mus musculus; assay: Potent oral activity in MES mice.; assay type: functional
[14] = molecular target: T1, Glutamate NMDA receptor (Rattus norvegicus) (UniProt P35439+Q00959+Q00960+Q00961+Q62645+Q8VHN2+Q9R1M7); assay: as §4; assay type: cell membranes; details: concentration not given here; procedure, shortened: as §3
[15] = molecular target: T1, Glutamate NMDA receptor (Rattus norvegicus); assay: as §2; assay type: cell membranes; details: concentration not given here; procedure, shortened: as §3
[16] = molecular target: T1, Glutamate NMDA receptor (Rattus norvegicus); assay: as §5; assay type: cell membranes; details: concentration not given here; procedure, shortened: as §3
Mus musculus [17] = assay: Maximal electroshock (MES) results in mice by iv administration of 10 mg/kg expressed as number of animals protected by number of animals tested after 15 min was reported; assay type: functional; procedure, shortened: as §1
Mus musculus [18] = assay: Maximal electroshock (MES) results in mice by iv administration of 30 mg/kg expressed as number of animals protected by total 5 animals tested after 15 min was reported; assay type: functional; procedure, shortened: as §1
Mus musculus [19] = assay: Maximal electroshock (MES) results in mice by iv administration of 30 mg/kg expressed as number of animals protected by total 5 animals tested after 1 hr was reported; assay type: functional; procedure, shortened: as §1
Mus musculus [20] = assay: Maximal electroshock (MES) results in mice by iv administration of 30 mg/kg expressed as number of animals ataxia by total 5 animals tested after 15 min was reported; assay type: functional; procedure, shortened: as §1
Mus musculus [21] = assay: Maximal electroshock (MES) results in mice by iv administration of 10 mg/kg expressed as number of animals protected by number of animals tested after 1 hr was reported; assay type: functional; procedure, shortened: as §1
Mus musculus [22] = assay: Maximal electroshock (MES) results in mice by iv administration of 10 mg/kg expressed as number of animals ataxia by number of animals tested after 15 min was reported; assay type: functional; procedure, shortened: as §1
Mus musculus [23] = assay: Maximal electroshock (MES) results in mice by iv administration of 30 mg/kg expressed as number of animals ataxia by total 5 animals tested after 2 hr was reported; assay type: functional; procedure, shortened: as §1
Mus musculus [24] = assay: Maximal electroshock (MES) results in mice by iv administration of 10 mg/kg expressed as number of animals ataxia by number of animals tested after 1 hr was reported; assay type: functional; procedure, shortened: as §1
Mus musculus [25] = assay: Maximal electroshock (MES) results in mice by iv administration of 30 mg/kg expressed as number of animals protected by total 5 animals tested after 2 hr was reported; assay type: functional; procedure, shortened: as §1
Mus musculus [26] = assay: Maximal electroshock (MES) results in mice by iv administration of 30 mg/kg expressed as number of animals ataxia by total 5 animals tested after 1 hr was reported; assay type: functional; procedure, shortened: as §1

- IC50 (Glutamate NMDA receptor [3]): 13500 nM
- IC50 (Glutamate NMDA receptor [4]): 5210 nM
- IC50 (Glutamate NMDA receptor [6]): > 200000 nM
Compound: N[C@H](Cc1cc(CP(=O)(O)O)cc(-c2ccccc2)c1)C(=O)O
- Protected (Mus musculus [1]): 0
- Ataxia (Mus musculus [2]): 0
- Ataxia (Mus musculus [5]): 0
- Ataxia (Mus musculus [7]): 0
- Protected (Mus musculus [8]): 0
- Protected (Mus musculus [9]): 0

- IC50 (Glutamate NMDA receptor [3]): 650 nM
- IC50 (Glutamate NMDA receptor [4]): 590 nM
Compound: N[C@H](Cc1cc(CP(=O)(O)O)cc(-c2ccc3ccccc3c2)c1)C(=O)O

- IC50 (Glutamate NMDA receptor [3]): 15 nM
- IC50 (Glutamate NMDA receptor [12]): 50 nM
- IC50 (Glutamate NMDA receptor [4]): 6 nM
- IC50 (Glutamate NMDA receptor [6]): 65400 nM
Compound: N[C@@H](Cc1cc(CP(=O)(O)O)cc(-c2cccc3ccccc23)c1)C(=O)O
- ED50 (Mus musculus [10]): 0.53 mg/kg
- selectivity ratio [11]: 2.28
- ED50 (Mus musculus [13]): 5 mg/kg

- inhibition [14]: 100%
- inhibition [15]: 90%
- inhibition [16]: 81%
Compound: N[C@H](Cc1cccc(-c2ccccc2)c1)C(=O)O

- IC50 (Glutamate NMDA receptor [3]): 320 nM
- IC50 (Glutamate NMDA receptor [4]): 250 nM
Compound: N[C@H](Cc1cc(CP(=O)(O)O)cc(-c2cccc3ccccc23)c1)C(=O)O
- Protected (Mus musculus [17]): 0
- Protected (Mus musculus [18]): 3
- Protected (Mus musculus [19]): 3
- Protected (Mus musculus [1]): 1
- Ataxia (Mus musculus [20]): 1
- Protected (Mus musculus [21]): 0
- Ataxia (Mus musculus [22]): 0
- Ataxia (Mus musculus [23]): 0
- Ataxia (Mus musculus [7]): 0
- Ataxia (Mus musculus [24]): 0
- Protected (Mus musculus [25]): 5
- Ataxia (Mus musculus [26]): 0
